What was measured:
hMLH1 [1] = assay: Interaction of hEXO1 variants with hMLH1; type: binding, human; settings: GST-hMLH1 pull-down, 35S-labeled IVTT protein; Fig. S1
[2] = system: PCNA replication foci in NIH3T3 cells; type: cell-based, murine; settings: for Small foci (CFP-PCNA) / Large foci (CFP-PCNA) / Mid Foci (CFP-PCNA): CFP channel (CFP-PCNA) in cells co-expressing the hEXO1 protein, 50 co-transfected cells; for Small foci (CFP-PCNA): early S-phase foci; for Large foci (CFP-PCNA): late S-phase foci; for Mid Foci (CFP-PCNA): mid S-phase foci; for foci formation and co-localization with PCNA during S-phase: NIH3T3 cells co-transfected with CFP-PCNA, 24–48 h; for sub-cellular localization: NIH3T3 cells, confocal imaging
Summary of the method: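 Murine NIH3T3 cells were kept in DMEM with 10% FBS and penicillin/streptomycin at 37 °C, 10% CO₂. Cells (2*10⁵ per glass-bottom dish) were seeded 24 h before ExGen500 co-transfection with 3 μg total plasmid (CFP-PCNA plus YFP fusion). Confocal imaging at 24–48 h. Co-transfected cells were counted and binned by pattern, e.g. "no foci" (diffuse CFP-PCNA, diffuse nuclear YFP).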

hMLH1 [3] = settings: MIP-box mutant; ref [52]; cited from earlier work
[4] = system: laser induced DNA double strand breaks in HeLa cells; type: cell-based; settings: laser irradiation
[5] = system: laser induced DNA double strand breaks in HeLa cells; settings: NLS mutant, ref [43]; cited from earlier work

B1: YFP-hEXO1-S702X: COOH-terminally truncated version of YFP-hEXO1, truncated from amino acid 702 (protein, UniProt Q9UQ84 1-701, looked up, fragment)
chain: MGIQGLLQFIKEASEPIHVRKYKGQVVAVDTYCWLHKGAIACAEKLAKGEPTDRYVGFCMKFVNMLLSHGIKPILVFDGCTLPSKKEVERSRRERRQANLLKGKQLLREGKVSEARECFTRSINITHAMAHKVIKAARSQGVDCLVAPYEADAQLAYLNKAGIVQAIITEDSDLLAFGCKKVILKMDQFGNGLEIDQARLGMCRQLGDVFTEEKFRYMCILSGCDYLSSLRGIGLAKACKVLRLANNPDIVKVIKKIGHYLKMNITVPEDYINGFIRANNTFLYQLVFDPIKRKLIPLNAYEDDVDPETLSYAGQYVDDSIALQIALGNKDINTFEQIDDYNPDTAMPAHSRSHSWDDKTCQKSANVSSIWHRNYSPRPESGTVSDAPQLKENPSTVGVERVISTKGLNLPRKSSIVKRPRSAELSEDDLLSQYSLSFTKKTKKNSSEGNKSLSFSEVFVPDLVNGPTNKKSVSTPPRTRNKFATFLQRKNEESGAVVVPGTRSRFFCSSDSTDCVSNKVSIQPLDETAVTDKENNLHESEYGDQEGKRLVDTDVARNSSDDIPNNHIPGDHIPDKATVFTDEESYSFESSKFTRTISPPTLGTLRSCFSWSGGLGDFSRTPSPSPSTALQQFRRKSDSPTSLPENNMSDVSQLKSEESSDDESHPLREEACSSQSQESGEFSLQSSNASKLSQCSSKDSD
modifications: N-terminal YFP tag
With B1 the hMLH1 interaction (hMLH1 [1]) was “sustain partial hMLH1 interaction”, the “Small foci (CFP-PCNA)” value [2] was 18% and the “Large foci (CFP-PCNA)” value [2] was 8%. The “Mid Foci (CFP-PCNA)” value [2] was 20%, the “foci formation and co-localization with PCNA during S-phase” value [2] was “none of the variant proteins were able to form foci or co-localize with PCNA during S-phase” and the sub-cellular localization [2] was “strictly nuclear”.

B2: YFP-hEXO1-F506A;F507A: MIP-box (putative PIP-box) substitution variant of YFP-hEXO1 (protein, UniProt Q9UQ84 1-846, looked up, variant F506A F507A)
Exonuclease 1: MGIQGLLQFIKEASEPIHVRKYKGQVVAVDTYCWLHKGAIACAEKLAKGEPTDRYVGFCMKFVNMLLSHGIKPILVFDGCTLPSKKEVERSRRERRQANLLKGKQLLREGKVSEARECFTRSINITHAMAHKVIKAARSQGVDCLVAPYEADAQLAYLNKAGIVQAIITEDSDLLAFGCKKVILKMDQFGNGLEIDQARLGMCRQLGDVFTEEKFRYMCILSGCDYLSSLRGIGLAKACKVLRLANNPDIVKVIKKIGHYLKMNITVPEDYINGFIRANNTFLYQLVFDPIKRKLIPLNAYEDDVDPETLSYAGQYVDDSIALQIALGNKDINTFEQIDDYNPDTAMPAHSRSHSWDDKTCQKSANVSSIWHRNYSPRPESGTVSDAPQLKENPSTVGVERVISTKGLNLPRKSSIVKRPRSAELSEDDLLSQYSLSFTKKTKKNSSEGNKSLSFSEVFVPDLVNGPTNKKSVSTPPRTRNKFATFLQRKNEESGAVVVPGTRSRAACSSDSTDCVSNKVSIQPLDETAVTDKENNLHESEYGDQEGKRLVDTDVARNSSDDIPNNHIPGDHIPDKATVFTDEESYSFESSKFTRTISPPTLGTLRSCFSWSGGLGDFSRTPSPSPSTALQQFRRKSDSPTSLPENNMSDVSQLKSEESSDDESHPLREEACSSQSQESGEFSLQSSNASKLSQCSSKDSDSEESDCNIKLLDSQSDQTSKLRLSHFSKKDTPLRNKVPGLYKSSSADSLSTTKIKPLGPARASGLSKKPASIQKRKHHNAENKPGLQIKLNELWKNFGFKKDSEKLPPCKKPLSPVRDNIQLTPEAEEDIFNKPECGRVQRAIFQ
modifications: N-terminal YFP tag
In the case of B2, the “influence of mutation on hEXO1 hMLH1 interaction” value (hMLH1 [3]) is listed as “influence hEXO1 hMLH1 interactions”, the “Small foci (CFP-PCNA)” value [2] is listed as 4% and the “Large foci (CFP-PCNA)” value [2] is listed as 0%. For the same molecule, the “Mid Foci (CFP-PCNA)” value [2] was 0%, the “effect of expression on S-phase distribution” value ([2]; NIH3T3 cells co-expressing CFP-PCNA) was “only very few S-phase cells, co-expressing this variant and PCNA were observed” and the “foci formation and co-localization with PCNA during S-phase” value [2] was “unable to associate with PCNA in replication foci”. For the same molecule, the sub-cellular localization [2] was “higher degree of cytoplasmic distribution”.

B3: hEXO1-K418A: NLS mutant (protein, UniProt Q9UQ84 1-846, looked up, variant K418A)
Exonuclease 1: MGIQGLLQFIKEASEPIHVRKYKGQVVAVDTYCWLHKGAIACAEKLAKGEPTDRYVGFCMKFVNMLLSHGIKPILVFDGCTLPSKKEVERSRRERRQANLLKGKQLLREGKVSEARECFTRSINITHAMAHKVIKAARSQGVDCLVAPYEADAQLAYLNKAGIVQAIITEDSDLLAFGCKKVILKMDQFGNGLEIDQARLGMCRQLGDVFTEEKFRYMCILSGCDYLSSLRGIGLAKACKVLRLANNPDIVKVIKKIGHYLKMNITVPEDYINGFIRANNTFLYQLVFDPIKRKLIPLNAYEDDVDPETLSYAGQYVDDSIALQIALGNKDINTFEQIDDYNPDTAMPAHSRSHSWDDKTCQKSANVSSIWHRNYSPRPESGTVSDAPQLKENPSTVGVERVISTKGLNLPRKSSIVARPRSAELSEDDLLSQYSLSFTKKTKKNSSEGNKSLSFSEVFVPDLVNGPTNKKSVSTPPRTRNKFATFLQRKNEESGAVVVPGTRSRFFCSSDSTDCVSNKVSIQPLDETAVTDKENNLHESEYGDQEGKRLVDTDVARNSSDDIPNNHIPGDHIPDKATVFTDEESYSFESSKFTRTISPPTLGTLRSCFSWSGGLGDFSRTPSPSPSTALQQFRRKSDSPTSLPENNMSDVSQLKSEESSDDESHPLREEACSSQSQESGEFSLQSSNASKLSQCSSKDSDSEESDCNIKLLDSQSDQTSKLRLSHFSKKDTPLRNKVPGLYKSSSADSLSTTKIKPLGPARASGLSKKPASIQKRKHHNAENKPGLQIKLNELWKNFGFKKDSEKLPPCKKPLSPVRDNIQLTPEAEEDIFNKPECGRVQRAIFQ
modifications: N-terminal YFP tag
In the case of B3, the “nuclear translocation in response to laser induced DNA damage” value [4] is given as “translocated from the cytoplasm into the nucleus in response to laser induced DNA damage” and the “nuclear localization in untreated cells” value [5] is given as “excluded from the nucleus in untreated cells”.

B4: hEXO1-S702X; Δ423–507: truncated from amino acid 702 with internal deletion between amino acids 423 and 507; depleted of two hMLH1 interaction regions (protein)
chain: MGIQGLLQFIKEASEPIHVRKYKGQVVAVDTYCWLHKGAIACAEKLAKGEPTDRYVGFCMKFVNMLLSHGIKPILVFDGCTLPSKKEVERSRRERRQANLLKGKQLLREGKVSEARECFTRSINITHAMAHKVIKAARSQGVDCLVAPYEADAQLAYLNKAGIVQAIITEDSDLLAFGCKKVILKMDQFGNGLEIDQARLGMCRQLGDVFTEEKFRYMCILSGCDYLSSLRGIGLAKACKVLRLANNPDIVKVIKKIGHYLKMNITVPEDYINGFIRANNTFLYQLVFDPIKRKLIPLNAYEDDVDPETLSYAGQYVDDSIALQIALGNKDINTFEQIDDYNPDTAMPAHSRSHSWDDKTCQKSANVSSIWHRNYSPRPESGTVSDAPQLKENPSTVGVERVISTKGLNLPRKSSIVKRPRSCSSDSTDCVSNKVSIQPLDETAVTDKENNLHESEYGDQEGKRLVDTDVARNSSDDIPNNHIPGDHIPDKATVFTDEESYSFESSKFTRTISPPTLGTLRSCFSWSGGLGDFSRTPSPSPSTALQQFRRKSDSPTSLPENNMSDVSQLKSEESSDDESHPLREEACSSQSQESGEFSLQSSNASKLSQCSSKDSD
modifications: 35S-cysteine label
For B4, the hMLH1 interaction (hMLH1 [1]) was “incapable of hMLH1 interaction”.

B5: hEXO1-Δ423–507: internal deletion variant (protein)
chain: MGIQGLLQFIKEASEPIHVRKYKGQVVAVDTYCWLHKGAIACAEKLAKGEPTDRYVGFCMKFVNMLLSHGIKPILVFDGCTLPSKKEVERSRRERRQANLLKGKQLLREGKVSEARECFTRSINITHAMAHKVIKAARSQGVDCLVAPYEADAQLAYLNKAGIVQAIITEDSDLLAFGCKKVILKMDQFGNGLEIDQARLGMCRQLGDVFTEEKFRYMCILSGCDYLSSLRGIGLAKACKVLRLANNPDIVKVIKKIGHYLKMNITVPEDYINGFIRANNTFLYQLVFDPIKRKLIPLNAYEDDVDPETLSYAGQYVDDSIALQIALGNKDINTFEQIDDYNPDTAMPAHSRSHSWDDKTCQKSANVSSIWHRNYSPRPESGTVSDAPQLKENPSTVGVERVISTKGLNLPRKSSIVKRPRSCSSDSTDCVSNKVSIQPLDETAVTDKENNLHESEYGDQEGKRLVDTDVARNSSDDIPNNHIPGDHIPDKATVFTDEESYSFESSKFTRTISPPTLGTLRSCFSWSGGLGDFSRTPSPSPSTALQQFRRKSDSPTSLPENNMSDVSQLKSEESSDDESHPLREEACSSQSQESGEFSLQSSNASKLSQCSSKDSDSEESDCNIKLLDSQSDQTSKLRLSHFSKKDTPLRNKVPGLYKSSSADSLSTTKIKPLGPARASGLSKKPASIQKRKHHNAENKPGLQIKLNELWKNFGFKKDSEKLPPCKKPLSPVRDNIQLTPEAEEDIFNKPECGRVQRAIFQ
modifications: 35S-cysteine label; left off: myc, C-terminal, state not stated | His6, C-terminal, state not stated
For B5, the hMLH1 interaction (hMLH1 [1]) was “sustain partial hMLH1 interaction”.

— article PMC4586255 (DNA repair, 2010)
